Test results from ChEMBL document CHEMBL1140225, “Design of annulated pyrazoles as inhibitors of HIV-1 reverse transcriptase” (J Med Chem, 2008).

How the values were obtained:
[1] = molecular target: Human immunodeficiency virus type 1 reverse transcriptase (Human immunodeficiency virus 1, UniProt Q72547); experiment: Inhibition of RNA-dependent DNA polymerase activity of wild type HIV1 reverse transcriptase by SPA
[2] = tested on: Human immunodeficiency virus; experiment: Antiviral activity against wild type HIV HXB2 in human MT4 cells assessed as protection against virus-induced cell death after 5 days by MTT assay; format: functional, organism-based; conditions: Human immunodeficiency virus 1, MT4, 120 h
[3] = tested on: Human immunodeficiency virus; experiment: Antiviral activity against […] HIV HXB2 with reverse transcriptase […]/Tyr181Cys mutation in human MT4 cells assessed as protection against virus-induced cell death after 5 days by MTT assay; format: functional, organism-based; conditions: Human immunodeficiency virus 1, MT4, 120 h
[4] = molecular target: Human immunodeficiency virus type 1 reverse transcriptase (Human immunodeficiency virus 1, UniProt Q72547, K103N/Y181C); experiment: Inhibition of RNA-dependent DNA polymerase activity of HIV1 reverse transcriptase Lys103Asn/Tyr181Cys mutant by SPA
[5] = tested on: Human immunodeficiency virus; experiment: Antiviral activity against NNRTI-resistant HIV HXB2 with reverse transcriptase 100I mutation in human MT4 cells assessed as protection against virus-induced cell death after 5 days by MTT assay; format: functional, organism-based; conditions: Human immunodeficiency virus 1, MT4, 120 h
How it was run: (§1)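 MT4 cells in log-phase growth (2 × 10⁶) infected with HXB2-strain HIV at 0.0001 infectious units/cell for 1 h at 37 °C, washed in PBS, then plated at 3.5 × 10⁴ cells/well. Serial 2-fold dilutions, four replicates, final 625-1.22 nM, in RPMI 1640/10% FCS. Incubated 5 days at 37 °C, 5% CO₂. MTT added for 2 h, absorbance read at 540/690 nm. % protection vs uninfected and virus controls; IC50 taken from plot against log concentration.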

[6] = tested on: Human immunodeficiency virus; experiment: Antiviral activity against NNRTI-resistant HIV HXB2 isolate 29 with reverse transcriptase K103, Y181 mutation in human MT4 cells assessed as protection against virus-induced cell death after 5 days by MTT assay; format: functional, organism-based; conditions: Human immunodeficiency virus 1, MT4, 120 h
[7] = Clearance in monkey at 0.5 mg/kg, iv; conditions: rhesus monkey, in vivo
[8] = Half life in rat at 0.5 mg/kg, iv; conditions: in vivo
[9] = tested on: Human immunodeficiency virus; experiment: Antiviral activity against NNRTI-resistant HIV HXB2 with reverse transcriptase 138K mutation in human MT4 cells assessed as protection against virus-induced cell death after 5 days by MTT assay; format: functional, organism-based; conditions: Human immunodeficiency virus 1, MT4, 120 h; how it was run: as §1
[10] = tested on: Human immunodeficiency virus; experiment: Antiviral activity against NNRTI-resistant HIV HXB2 isolate 16 with reverse transcriptase K103, P225 mutation in human MT4 cells assessed as protection against virus-induced cell death after 5 days by MTT assay; format: functional, organism-based; conditions: Human immunodeficiency virus 1, MT4, 120 h
[11] = tested on: Human immunodeficiency virus; experiment: Antiviral activity against NNRTI-resistant HIV HXB2 with reverse transcriptase 101E mutation in human MT4 cells assessed as protection against virus-induced cell death after 5 days by MTT assay; format: functional, organism-based; conditions: Human immunodeficiency virus 1, MT4, 120 h; how it was run: as §1
[12] = tested on: Human immunodeficiency virus; experiment: Antiviral activity against NNRTI-resistant HIV HXB2 with reverse transcriptase 225H mutation in human MT4 cells assessed as protection against virus-induced cell death after 5 days by MTT assay; format: functional, organism-based; conditions: Human immunodeficiency virus 1, MT4; how it was run: as §1
[13] = tested on: Human immunodeficiency virus; experiment: Antiviral activity against NNRTI-resistant HIV HXB2 with reverse transcriptase 190S mutation in human MT4 cells assessed as protection against virus-induced cell death after 5 days by MTT assay; format: functional, organism-based; conditions: Human immunodeficiency virus 1, MT4, 120 h; how it was run: as §1
[14] = Clearance in rat at 0.5 mg/kg, iv; conditions: in vivo
[15] = Volume of distribution at steady state in rat at 0.5 mg/kg, iv; conditions: in vivo, read-out: Vdss
[16] = Volume of distribution at steady state in dog at 0.5 mg/kg, iv; conditions: in vivo, read-out: Vdss
[17] = Half life in dog at 0.5 mg/kg, iv; conditions: in vivo
[18] = tested on: Human immunodeficiency virus; experiment: Antiviral activity against NNRTI-resistant HIV HXB2 isolate 20 with reverse transcriptase K103, Y181 mutation in human MT4 cells assessed as protection against virus-induced cell death after 5 days by MTT assay; format: functional, organism-based; conditions: Human immunodeficiency virus 1, MT4, 120 h
[19] = tested on: Human immunodeficiency virus; experiment: Antiviral activity against NNRTI-resistant HIV HXB2 isolate 21 with reverse transcriptase K103, V179, Y181 mutation in human MT4 cells assessed as protection against virus-induced cell death after 5 days by MTT assay; format: functional, organism-based; conditions: Human immunodeficiency virus 1, MT4, 120 h
[20] = Volume of distribution at steady state in monkey at 0.5 mg/kg, iv; conditions: rhesus monkey, in vivo, read-out: Vdss
[21] = tested on: Human immunodeficiency virus; experiment: Antiviral activity against NNRTI-resistant HIV HXB2 with reverse transcriptase 103N mutation in human MT4 cells assessed as protection against virus-induced cell death after 5 days by MTT assay; format: functional, organism-based; conditions: Human immunodeficiency virus 1, MT4, 120 h; how it was run: as §1
[22] = tested on: Human immunodeficiency virus; experiment: Antiviral activity against NNRTI-resistant HIV HXB2 with reverse transcriptase 188H mutation in human MT4 cells assessed as protection against virus-induced cell death after 5 days by MTT assay; format: functional, organism-based; conditions: Human immunodeficiency virus 1, MT4; how it was run: as §1
[23] = tested on: Human immunodeficiency virus; experiment: Antiviral activity against NNRTI-resistant HIV HXB2 with reverse transcriptase 106A mutation in human MT4 cells assessed as protection against virus-induced cell death after 5 days by MTT assay; format: functional, organism-based; conditions: Human immunodeficiency virus 1, MT4, 120 h; how it was run: as §1
[24] = tested on: Human immunodeficiency virus; experiment: Antiviral activity against NNRTI-resistant HIV HXB2 isolate 17 with reverse transcriptase A98, K103, Y181 mutation in human MT4 cells assessed as protection against virus-induced cell death after 5 days by MTT assay; format: functional, organism-based; conditions: Human immunodeficiency virus 1, MT4, 120 h
[25] = tested on: Human immunodeficiency virus; experiment: Antiviral activity against wild type HIV HXB2 in human MT4 cells assessed as protection against virus-induced cell death after 5 days by MTT assay in presence of 40% human serum; format: functional, organism-based; conditions: Human immunodeficiency virus 1, MT4, 120 h
[26] = Half life in monkey at 0.5 mg/kg, iv; conditions: rhesus monkey, in vivo
[27] = Clearance in dog at 0.5 mg/kg, iv; conditions: in vivo
[28] = Inhibition of RNA-dependent DNA polymerase activity of HIV1 reverse transcriptase Tyr181Cys mutant by SPA; parameters: species or system Human immunodeficiency virus 1
How it was run: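 Purified recombinant RT (1-3 nM final) with 18nt biotinylated DNA primer (32 nM) on a 47nt RNA template (64 nM). Run 30 min at 30 °C, stopped with EDTA, product captured on streptavidin SPA beads. IC50 by sigmoidal regression.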

[29] = molecular target: Human immunodeficiency virus type 1 reverse transcriptase (Human immunodeficiency virus 1, UniProt Q72547, K103N); experiment: Inhibition of RNA-dependent DNA polymerase activity of HIV1 reverse transcriptase Lys103Asn mutant by SPA
[30] = tested on: Human immunodeficiency virus; experiment: Antiviral activity against NNRTI-resistant HIV HXB2 with reverse transcriptase 108I mutation in human MT4 cells assessed as protection against virus-induced cell death after 5 days by MTT assay; format: functional, organism-based; conditions: Human immunodeficiency virus 1, MT4, 120 h; how it was run: as §1
[31] = tested on: Human immunodeficiency virus; experiment: Antiviral activity against NNRTI-resistant HIV HXB2 with reverse transcriptase 190A mutation in human MT4 cells assessed as protection against virus-induced cell death after 5 days by MTT assay; format: functional, organism-based; conditions: Human immunodeficiency virus 1, MT4, 120 h; how it was run: as §1
[32] = tested on: Human immunodeficiency virus; experiment: Antiviral activity against NNRTI-resistant HIV HXB2 with reverse transcriptase 181C mutation in human MT4 cells assessed as protection against virus-induced cell death after 5 days by MTT assay; format: functional, organism-based; conditions: Human immunodeficiency virus 1, MT4, 120 h; how it was run: as §1
[33] = tested on: Human immunodeficiency virus; experiment: Antiviral activity against NNRTI-resistant HIV HXB2 with reverse transcriptase 179D mutation in human MT4 cells assessed as protection against virus-induced cell death after 5 days by MTT assay; format: functional, organism-based; conditions: Human immunodeficiency virus 1, MT4, 120 h; how it was run: as §1
[34] = tested on: Human immunodeficiency virus; experiment: Antiviral activity against NNRTI-resistant HIV HXB2 with reverse transcriptase 236L mutation in human MT4 cells assessed as protection against virus-induced cell death after 5 days by MTT assay; format: functional, organism-based; conditions: Human immunodeficiency virus 1, MT4, 120 h; how it was run: as §1
[35] = tested on: Human immunodeficiency virus; experiment: Antiviral activity against NNRTI-resistant HIV HXB2 with reverse transcriptase 181I mutation in human MT4 cells assessed as protection against virus-induced cell death after 5 days by MTT assay; format: functional, organism-based; conditions: Human immunodeficiency virus 1, MT4, 120 h; how it was run: as §1
[36] = tested on: Human immunodeficiency virus; experiment: Antiviral activity against NNRTI-resistant HIV HXB2 with reverse transcriptase 227L mutation in human MT4 cells assessed as protection against virus-induced cell death after 5 days by MTT assay; format: functional, organism-based; conditions: Human immunodeficiency virus 1, MT4, 120 h; how it was run: as §1

N#Cc1cc(Cl)cc(Oc2c(Br)ccc(Cc3n[nH]c4ncccc34)c2F)c1
IC50 [1]: 8 nM | EC50 [2]: 1 nM | EC50 [3]: 12 nM

N#Cc1cc(Cl)cc(Oc2c(Br)ccc(Cc3n[nH]c4nccnc34)c2F)c1
IC50 [1]: 3 nM | EC50 [2]: < 25 nM | EC50 [3]: > 100 nM | IC50 [4]: 14 nM

Cn1ccc2c(Cc3ccc(Br)c(Oc4cc(Cl)cc(C#N)c4)c3F)n[nH]c2c1=O
IC50 [1]: 8 nM | EC50 [2]: 4 nM | EC50 [3]: 97 nM | IC50 [4]: 12 nM

N#Cc1cc(Cl)cc(Oc2c(Br)ccc(Cc3n[nH]c4c(N)cccc34)c2F)c1
IC50 [1]: 24 nM | EC50 [2]: 8 nM | EC50 [3]: 84 nM | IC50 [4]: 22 nM

N#Cc1cc(Cl)cc(Oc2c(Cl)ccc(Cc3n[nH]c4nnccc34)c2F)c1
EC50 [5]: < 1 nM | IC50 [6]: 2 nM | clearance [7]: 1.3 mL/min/kg | half-life [8]: 4.2 h | EC50 [9]: 2 nM | IC50 [10]: 3 nM | EC50 [11]: 2 nM | EC50 [12]: < 1 nM | EC50 [2]: 1 nM | EC50 [13]: < 1 nM | clearance [14]: 2.9 mL/min/kg | Vd [15]: 0.91 L/kg | Vd [16]: 0.99 L/kg | half-life [17]: 5.6 h | IC50 [18]: 4 nM | IC50 [19]: 3 nM | Vd [20]: 1.21 L/kg | EC50 [21]: < 1 nM | EC50 [22]: < 1 nM | EC50 [23]: 2 nM | IC50 [24]: 5 nM | EC50 [25]: 5 nM | half-life [26]: 12.2 h | clearance [27]: 4.6 mL/min/kg

Cc1cc(C#N)cc(Oc2ccc(Cc3n[nH]c4nnccc34)cc2Br)c1
IC50 [28]: 800 nM | EC50 [2]: 17 nM | EC50 [3]: > 100 nM | IC50 [29]: 120 nM

N#Cc1cc(Cl)cc(Oc2c(Br)ccc(Cc3n[nH]c4cnccc34)c2F)c1
IC50 [1]: 5 nM | EC50 [2]: 2 nM | EC50 [3]: 18 nM | IC50 [4]: 9 nM

N#Cc1cc(C#N)cc(Oc2c(Br)ccc(Cc3n[nH]c4nnccc34)c2F)c1
EC50 [2]: 1 nM | EC50 [3]: 3 nM

N#Cc1cc(Cl)cc(Oc2c(Br)ccc(Cc3n[nH]c4c(C#N)cccc34)c2F)c1
IC50 [1]: 24 nM | EC50 [2]: 5 nM | EC50 [3]: 53 nM | IC50 [4]: 15 nM

O=C1Nc2ccc(Cl)cc2[C@@](C#CC2CC2)(C(F)(F)F)O1 [EFAVIRENZ]
EC50 [5]: 7 nM | EC50 [9]: 2 nM | EC50 [30]: 3 nM | EC50 [11]: 12 nM | EC50 [31]: 6 nM | EC50 [12]: 1 nM | EC50 [32]: 3 nM | EC50 [13]: > 100 nM | EC50 [33]: 8 nM | EC50 [34]: < 1 nM | EC50 [35]: 2 nM | EC50 [21]: 66 nM | EC50 [22]: 4 nM | EC50 [23]: 6 nM | EC50 [25]: 18 nM | EC50 [36]: 1 nM

Cc1cc(C#N)cc(C)c1Oc1nc(Nc2ccc(C#N)cc2)nc(N)c1Br [ETRAVIRINE]
IC50 [6]: 3 nM | IC50 [10]: 1 nM | IC50 [18]: 7 nM | IC50 [19]: 17 nM | IC50 [24]: 14 nM
